TCR-CD3 inh – inhibitors of human TCR-CD3 interaction; TAMRA-labeled TCR probe fluorescence, biochemical; inhibition, % at 9.4 µM; 360,000 tested, 0.37% active; in the data active means inhibition above about 19%;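 further: recombinant mutant TCR 2C K166C tagged with TAMRA read by polarization; 0% = receptor in buffer alone and 100% = receptor with positive control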
HTRA1 inh – HTRA1 (human) protease inhibition | Q92743 | recombinant HTRA1, FP-rhodamine activity-based probe, fluorescence polarization | 340,000 tested, 0.5% active | inhibition, % at 5.96 µM; in the data active means inhibition above about 36%;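 further: 0% = enzyme with DMSO and 100% = wells lacking enzyme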
Target sequence (Q92743 whole entry, looked up): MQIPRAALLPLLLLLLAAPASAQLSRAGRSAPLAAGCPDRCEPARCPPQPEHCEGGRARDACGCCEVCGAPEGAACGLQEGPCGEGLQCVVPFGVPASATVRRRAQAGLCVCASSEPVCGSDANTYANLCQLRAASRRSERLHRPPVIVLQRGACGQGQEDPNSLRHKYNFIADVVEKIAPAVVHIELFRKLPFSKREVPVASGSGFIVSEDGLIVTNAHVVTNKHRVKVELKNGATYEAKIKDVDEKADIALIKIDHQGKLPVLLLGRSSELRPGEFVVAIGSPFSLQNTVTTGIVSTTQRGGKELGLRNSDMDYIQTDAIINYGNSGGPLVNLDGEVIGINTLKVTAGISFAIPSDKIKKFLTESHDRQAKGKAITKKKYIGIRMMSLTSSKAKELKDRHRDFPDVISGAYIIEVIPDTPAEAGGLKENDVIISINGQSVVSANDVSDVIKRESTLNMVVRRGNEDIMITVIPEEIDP
ABHD4 inh – ABHD4 (mouse) inhibition, primary FP screen; purified mABHD4, FP-Rh probe fluorescence polarization; inhibition, % at 8.92 µM; 370,000 tested, 0.54% active; AID 720543;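 active means inhibition exceeding the mean over every tested compound plus 3 SD, cut at about 30% in these data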;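 further: 0% = plate median of compound wells and 100% = S159A mutant with DMSO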
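Assay system: wild-type mouse ABHD4 protein; compound: single nominal dose of 8.92 µM, 0.89% DMSO final; schedule: 45 min + 60 min at 25 °C; measured by: FP readout, ex 525 nm / em 598 nm; evaluation: % inhibition of FP-Rh probe binding versus controls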
SIAE inh – human SIAE inhibition, primary screen; Q9HAT2; SIAE FP-Rh probe binding, fluorescence polarization; inhibition, % at 9.66 µM; 370,000 tested, 0.69% active; AID 1053197;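 active means inhibition above a cutoff: mean of compounds within the control limits plus 3 SD of those, cut at about 17% in these data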;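 further: 0% = plate median of compound wells and 100% = probe without SIAE protein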
PRMT1 FP inh – PRMT1 (human) inhibition, primary screen; Q99873; recombinant PRMT1, activity-based probe fluorescence polarization; inhibition, % at 2.79 µM; 370,000 tested, 1.3% active; AID 652257;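 active means inhibition above about 21% made by adding two undisclosed values, limit read from the data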
PRMT1 confirm – PRMT1 (human) inhibition, FP confirmation; shares compounds with PRMT1 FP inh; recombinant His-PRMT1, activity-based probe fluorescence polarization; inhibition, % at 2.79 µM; 3,300 tested, 42% active; AID 687036;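 active means mean inhibition across replicates above the hit cutoff derived for the earlier primary screen, cut at about 22% in these data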
* marks the source's active call; other numbers are inactive results; · = not tested or not shown. The list is not random: actives were taken first. Their share in the collection is about 2.6%.

SMILES	TCR-CD3 inh	HTRA1 inh	ABHD4 inh	SIAE inh	PRMT1 FP inh	PRMT1 confirm
N#Cc1ccc(-c2ccccc2)nc1SCC(=O)c1cc2ccccc2oc1=O	-4.8	-45.4	-18.5	-25.9	34.5*	8.0
Cc1ccc(/C=[N+](\[O-])c2ccccc2C)o1	-5.5	3.0	0.4	1.8	30.0*	-3.1
CC(=O)c1ccc(NC(=O)C(C)OC(=O)CCN=C2NS(=O)(=O)c3ccccc32)cc1 (stereo not given)	-3.0	-1.3	-3.8	-2.9	-4.2	·
COc1cc(NC(=O)C2CCCN(S(=O)(=O)c3ccccc3[N+](=O)[O-])C2)cc(OC)c1 (stereo not given)	·	·	-13.6	-13.7	5.2	·
COc1ccccc1NC(=S)NCc1ccccc1	-4.2	5.7	-2.0	10.6	-3.9	·
Cc1cc(SCNC(=O)c2ccccc2)ncn1	0.1	2.6	2.2	-2.2	71.5*	6.9
O=c1oc2ccccc2cc1-c1csc(NN=C2CCCC2)n1	-3.8	-5.1	14.4	5.5	4.9	·
C=CCn1c(SC(F)F)nc2scc(-c3ccco3)c2c1=O	-2.1	-13.6	-20.3	5.9	63.7*	-1.1
Cn1cc(/C=C2\SC(=O)NC2=S)c2ccccc21	-3.8	16.3	9.3	4.0	27.6*	4.8
CC(C)Oc1cccc(-c2n[nH]c(=S)n2N=Cc2cccc([N+](=O)[O-])c2)c1	·	·	-2.0	8.0	33.5*	25.1*
CCC(=O)Nc1sc2c(c1C(N)=O)CCC2	2.3	0.7	-9.7	5.1	1.6	·
Cc1ccc2nc(-c3ccc(NC(=O)CSc4nnc(-c5cccc(Cl)c5)n4Cc4ccco4)cc3)sc2c1	·	·	-65.0	-76.5	47.1*	12.5
COc1ccc(C(=O)CSc2ccc(-c3ccccc3)nn2)cc1	3.8	-16.6	-13.3	-2.5	1.0	·
C[C@@H]1COc2cc(Br)ccc2S(=O)(=O)N1Cc1cn(CCC2OCCCO2)nn1	·	·	2.2	1.5	-0.3	·
CC(=O)NC(c1ccc(F)c(F)c1)c1nc(-c2cnc3ccccc3c2)cs1 (stereo not given)	2.9	·	-5.8	-3.7	31.8*	3.3
CCCCc1c(O)nc(SCC(=O)NC(C)(C)C)n(-c2ccccc2C)c1=O	-2.3	7.1	-3.9	9.4	26.8*	6.3
O=C1CC(N2CCC(Cc3ccccc3)CC2)C(=O)N1CCc1ccccc1 (stereo not given)	4.3	-4.9	3.6	2.0	47.4*	5.5
Cc1ccc(NC(=O)Cn2sc3nc(C)cc(C)c3c2=O)c(Cl)c1	-4.3	5.1	1.9	-2.3	79.2*	88.5*
COC(=O)[C@@]1(C)[C@H]2C(=O)N(Cc3ccccc3)C(=O)[C@H]2[C@H]2CN=C(SCC(=O)c3ccccc3)N21	9.2	2.4	3.9	11.7	79.9*	58.3*
O=C(Nc1nc2ncccn2c1-c1ccc(F)c(F)c1)c1ccccc1	·	·	0.1	-0.6	1.0	·
O[C@@H](Cc1ccccc1)[C@@H](/C=C/c1ccccc1)NCCc1ccccc1	-4.5	·	19.4	1.7	2.3	·
C=CCN(CC#Cc1ccccc1)Cc1ccc(OC)cc1OC	·	·	0.9	-1.9	-3.6	·
CC(C)(C)c1csc(NC(=O)Cn2cnc3ccccc3c2=O)n1	9.7	-6.0	0.1	0.5	29.4*	-0.3
Fc1ccc(F)c(C2=NNC(=NCC3CCCO3)SC2)c1 (stereo not given)	6.2	34.8	-6.4	-5.1	37.6*	9.7
Cc1cc(N/N=C/c2ccc(O)cc2O)nc(N2CCOCC2)n1	1.2	-1.6	2.1	10.4	1.2	·
SMILES	TCR-CD3 inh	HTRA1 inh	ABHD4 inh	SIAE inh	PRMT1 FP inh	PRMT1 confirm
COc1ccc(CCN2C(=O)C=CC2=O)cc1OC	-3.8	1.5	6.3	5.4	88.6*	84.5*
O=C1CSc2ccc(S(=O)(=O)NCc3ccc(Cl)cc3)cc2N1	5.6	-1.3	2.0	0.0	1.0	·
COc1cccc(-c2nnc(SCC(=O)Nc3cccc4ccccc34)n2Cc2ccco2)c1	·	·	-7.0	-5.8	17.3	·
O=C(NNC1CC(=O)N(c2ccc3c(c2)OCCO3)C1=O)c1ccc(Cl)cc1 (stereo not given)	0.3	4.1	4.8	0.9	56.1*	-4.7
Cc1nnc2n(c1=O)N=C(c1ccc(Cl)cc1)CS2	-5.5	4.7	4.6	0.9	55.7*	57.1*
CCCC1CCC2(CC1)CCC2OC(=O)Nc1c(OC)cccc1OC (stereo not given)	·	·	-5.0	0.3	5.7	·

Screens as filed in PubChem BioAssay.
